Results from ChEMBL document CHEMBL4041526, “Discovery of 2H-Chromen-2-one Derivatives as G Protein-Coupled Receptor-35 Agonists” (J Med Chem, 2017).
Active and inactive are the calls of the source. The calls are words filed in the database; no cut-off is given here.

target: T1, G-protein coupled receptor 35 (Homo sapiens, UniProt Q9HC97); assay: Agonist activity at human GPR35 expressed in CHO-K1 cells by DMR assay; format: cell-based; conditions: not given
T1 sequence (Q9HC97 whole entry): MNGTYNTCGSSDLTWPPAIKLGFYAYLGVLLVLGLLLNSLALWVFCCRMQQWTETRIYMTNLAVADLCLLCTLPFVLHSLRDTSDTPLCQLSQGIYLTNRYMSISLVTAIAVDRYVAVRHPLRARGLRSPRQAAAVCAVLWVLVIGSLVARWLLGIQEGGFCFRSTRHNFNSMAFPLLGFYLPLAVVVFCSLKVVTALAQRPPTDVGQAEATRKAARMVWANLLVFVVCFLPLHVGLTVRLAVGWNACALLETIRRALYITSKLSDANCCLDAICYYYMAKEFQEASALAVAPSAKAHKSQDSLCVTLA

| EC50 | SMILES |
| --- | --- |
| 0.052 µM | O=C(O)c1cc(=O)c2c(OCC(O)COc3cccc4oc(C(=O)O)cc(=O)c34)cccc2o1 [CROMOLYN] |

target: T1, G-protein coupled receptor 35; assay: Agonist activity at human GPR35 expressed in CHO-K1 cells after 90 mins by beta-arrestin 2 recruitment assay; format: cell-based; conditions: not given

| EC50 | SMILES |
| --- | --- |
| 7 µM | O=C(O)c1cc(=O)c2c(OCC(O)COc3cccc4oc(C(=O)O)cc(=O)c34)cccc2o1 [CROMOLYN] |
| 4 µM | N#Cc1cc(NC(=O)C(=O)O)c(Cl)c(NC(=O)C(=O)O)c1 [LODOXAMIDE] |
| 4 µM | CC(C)c1ccc2oc3nc(N)c(C(=O)O)cc3c(=O)c2c1 [AMLEXANOX] |

target: T1, G-protein coupled receptor 35; assay: Agonist activity at GPR35 in human HT-29 cells by DMR assay; format: cell-based; conditions: not given
In short: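 HT-29 cells with endogenous GPR35, grown in McCoy's 5A with 10% FBS at 37 °C/5% CO2, seeded overnight to a confluent monolayer on resonant waveguide grating biosensor plates. Cells were washed, kept in HBSS for 1 h in the reader, and given a 2 min baseline before compound addition. Mean ± sd, two independent runs × four replicates (n=8).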

| EC50 | SMILES |
| --- | --- |
| Not Active | N#Cc1cc2ccccc2oc1=O |

same assay, conditions: read-out: EC50

| EC50 | SMILES |
| --- | --- |
| 0.014 µM | O=c1oc2c([N+](=O)[O-])c(O)c([N+](=O)[O-])cc2cc1-c1nnn[nH]1 |
| 2.66 µM | COc1c(Br)cc2cc(-c3nnn[nH]3)c(=O)oc2c1[N+](=O)[O-] |
| 6.76 µM | O=c1oc2ccccc2cc1-c1nn[nH]n1 |
| 4.34 µM | O=C(O)c1cc2cc(Br)c(O)cc2oc1=O |
| 0.89 µM | COc1c(Br)cc2cc(C(=O)O)c(=O)oc2c1Br |
| 0.0058 µM | O=c1oc2c([N+](=O)[O-])c(O)c(Br)cc2cc1-c1nnn[nH]1 |
| 8.61 µM | N#Cc1cc2cc(Cl)cc(Cl)c2oc1=O |
| 17.7 µM | N#Cc1cc2cc(Br)cc(Br)c2oc1=O |
| 14.8 µM | COc1cc2oc(=O)c(-c3nnn[nH]3)cc2cc1Br |
| 0.71 µM | O=c1oc2cc(O)c(Br)cc2cc1-c1nnn[nH]1 |
| 0.051 µM | O=C(O)c1cc2cc(Br)c(O)c([N+](=O)[O-])c2oc1=O |
| 21.4 µM | N#Cc1cc2cc(Cl)ccc2oc1=O |

target: T1, G-protein coupled receptor 35; assay: Agonist activity at GPR35 in human HT-29 cells assessed as induction of cell desensitization to 1 uM zaprinast preincubated for 1 hr followed by zaprinast stimulation measured after 8 minutes by DMR assay; format: cell-based; conditions: not given
In short: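 Desensitization format in HT-29 cells on resonant waveguide grating biosensor plates, held in HBSS. […] Mean ± sd, two independent measurements, each with four replicates (n=8).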

| SMILES | IC50 | Activity |
| --- | --- | --- |
| O=c1oc2c([N+](=O)[O-])c(O)c([N+](=O)[O-])cc2cc1-c1nnn[nH]1 | 0.013 µM | – |
| COc1c(Br)cc2cc(-c3nnn[nH]3)c(=O)oc2c1[N+](=O)[O-] | 2.82 µM | – |
| O=c1oc2ccccc2cc1-c1nn[nH]n1 | 5.08 µM | – |
| O=C(O)c1cc2cc(Br)c(O)cc2oc1=O | 3.76 µM | – |
| COc1c(Br)cc2cc(C(=O)O)c(=O)oc2c1Br | 0.75 µM | – |
| O=c1oc2c([N+](=O)[O-])c(O)c(Br)cc2cc1-c1nnn[nH]1 | 0.0086 µM | Dose-dependent effect |
| N#Cc1cc2cc(Cl)cc(Cl)c2oc1=O | 8.61 µM | – |
| N#Cc1cc2cc(Br)cc(Br)c2oc1=O | 14.9 µM | – |
| COc1cc2oc(=O)c(-c3nnn[nH]3)cc2cc1Br | 14.1 µM | – |
| O=c1oc2cc(O)c(Br)cc2cc1-c1nnn[nH]1 | 0.483 µM | – |
| O=C(O)c1cc2cc(Br)c(O)c([N+](=O)[O-])c2oc1=O | 0.031 µM | – |
| N#Cc1cc2cc(Cl)ccc2oc1=O | 21.4 µM | – |

target: T1, G-protein coupled receptor 35; assay: Agonist activity at GPR35 in human HT-29 cells in presence of antagonist ML-145 by DMR assay; format: cell-based; conditions: not given
In short: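 HT-29 DMR antagonist format: ML-145 was titrated against the coumarin agonist, each agonist given at its EC80–EC100 dose. Cells were kept in HBSS and equilibrated 1 h in the reader. IC50 was calculated from the DMR amplitude at 8 min post-stimulation. Mean ± sd, two independent measurements × four replicates (n=8).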

| Activity | SMILES |
| --- | --- |
| inactive | O=c1oc2c([N+](=O)[O-])c(O)c([N+](=O)[O-])cc2cc1-c1nnn[nH]1 |
| inactive | COc1c(Br)cc2cc(-c3nnn[nH]3)c(=O)oc2c1[N+](=O)[O-] |
| inactive | O=c1oc2ccccc2cc1-c1nn[nH]n1 |
| inactive | O=C(O)c1cc2cc(Br)c(O)cc2oc1=O |
| inactive | COc1c(Br)cc2cc(C(=O)O)c(=O)oc2c1Br |
| inactive | O=c1oc2c([N+](=O)[O-])c(O)c(Br)cc2cc1-c1nnn[nH]1 |
| inactive | N#Cc1cc2cc(Cl)cc(Cl)c2oc1=O |
| inactive | N#Cc1cc2cc(Br)cc(Br)c2oc1=O |
| inactive | COc1cc2oc(=O)c(-c3nnn[nH]3)cc2cc1Br |
| inactive | O=c1oc2cc(O)c(Br)cc2cc1-c1nnn[nH]1 |
| inactive | O=C(O)c1cc2cc(Br)c(O)c([N+](=O)[O-])c2oc1=O |
| inactive | N#Cc1cc2cc(Cl)ccc2oc1=O |

target: T1, G-protein coupled receptor 35; assay: Agonist activity at TEV protease cleavage site linked GAL4-VP16-fused GPR35 in human Tango GPR35-bla U2OS cells assessed as induction of TEV protease-tagged beta-arrestin recruitment incubated for 5 hrs by beta-lactamase reporter gene assay; conditions: not given

| EC50 | SMILES |
| --- | --- |
| 0.288 µM | O=c1oc2c([N+](=O)[O-])c(O)c([N+](=O)[O-])cc2cc1-c1nnn[nH]1 |
| 0.197 µM | O=c1oc2c([N+](=O)[O-])c(O)c(Br)cc2cc1-c1nnn[nH]1 |
| 0.479 µM | O=C(O)c1cc2cc(Br)c(O)c([N+](=O)[O-])c2oc1=O |

target: T1, G-protein coupled receptor 35; assay: Agonist activity at TEV protease cleavage site linked GAL4-VP16-fused GPR35 in human Tango GPR35-bla U2OS cells assessed as induction of TEV protease-tagged beta-arrestin recruitment incubated for 5 hrs by beta-lactamase reporter gene assay relative to zaprinast; conditions: not given

| Efficacy | SMILES |
| --- | --- |
| 107% | O=c1oc2c([N+](=O)[O-])c(O)c([N+](=O)[O-])cc2cc1-c1nnn[nH]1 |
| 104% | O=c1oc2c([N+](=O)[O-])c(O)c(Br)cc2cc1-c1nnn[nH]1 |
| 111% | O=C(O)c1cc2cc(Br)c(O)c([N+](=O)[O-])c2oc1=O |

target: Histamine H1 receptor (Homo sapiens) (UniProt P35367); assay: Agonist activity at histamine H1 receptor in human A431 cells at 1 uM preincubated for 1 hr followed by histamine addition by DMR assay; format: cell-based; conditions: not given
Sequence (P35367 whole entry): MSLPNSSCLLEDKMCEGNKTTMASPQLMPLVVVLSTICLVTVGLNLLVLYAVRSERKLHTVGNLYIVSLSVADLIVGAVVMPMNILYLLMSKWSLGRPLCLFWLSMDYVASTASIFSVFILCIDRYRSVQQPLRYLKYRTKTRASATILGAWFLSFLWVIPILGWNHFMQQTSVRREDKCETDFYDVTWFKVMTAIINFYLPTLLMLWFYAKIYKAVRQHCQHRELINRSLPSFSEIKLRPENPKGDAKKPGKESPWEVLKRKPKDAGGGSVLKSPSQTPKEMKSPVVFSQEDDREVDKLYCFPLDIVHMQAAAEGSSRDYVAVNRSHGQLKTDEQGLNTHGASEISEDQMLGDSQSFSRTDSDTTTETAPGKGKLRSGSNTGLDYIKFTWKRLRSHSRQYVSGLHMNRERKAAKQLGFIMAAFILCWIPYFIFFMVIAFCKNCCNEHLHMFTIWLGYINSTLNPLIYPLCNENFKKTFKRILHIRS

| Activity | SMILES |
| --- | --- |
| inactive | O=c1oc2c([N+](=O)[O-])c(O)c(Br)cc2cc1-c1nnn[nH]1 |

target: Hydroxycarboxylic acid receptor 2 (Homo sapiens) (UniProt Q8TDS4); assay: Agonist activity at GPR109a receptor in human A431 cells at 1 uM preincubated for 1 hr followed by niacin addition by DMR assay; format: cell-based; conditions: not given
Sequence (Q8TDS4 whole entry): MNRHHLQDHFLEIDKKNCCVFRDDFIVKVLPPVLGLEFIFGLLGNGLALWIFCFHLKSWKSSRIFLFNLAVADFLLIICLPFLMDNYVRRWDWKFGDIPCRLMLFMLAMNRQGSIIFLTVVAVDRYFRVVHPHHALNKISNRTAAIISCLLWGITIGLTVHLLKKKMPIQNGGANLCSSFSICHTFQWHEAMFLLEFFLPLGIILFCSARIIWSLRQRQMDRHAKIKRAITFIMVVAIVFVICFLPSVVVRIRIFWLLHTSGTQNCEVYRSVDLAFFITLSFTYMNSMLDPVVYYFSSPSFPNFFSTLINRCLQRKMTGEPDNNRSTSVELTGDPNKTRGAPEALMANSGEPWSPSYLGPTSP

| Activity | SMILES |
| --- | --- |
| inactive | O=c1oc2c([N+](=O)[O-])c(O)c(Br)cc2cc1-c1nnn[nH]1 |

target: Beta-2 adrenergic receptor (Homo sapiens) (UniProt P07550); assay: Agonist activity at beta2 adrenergic receptor in human A431 cells at 1 uM preincubated for 1 hr followed by epinephrine addition by DMR assay; format: cell-based; conditions: not given
Sequence (P07550 whole entry, looked up): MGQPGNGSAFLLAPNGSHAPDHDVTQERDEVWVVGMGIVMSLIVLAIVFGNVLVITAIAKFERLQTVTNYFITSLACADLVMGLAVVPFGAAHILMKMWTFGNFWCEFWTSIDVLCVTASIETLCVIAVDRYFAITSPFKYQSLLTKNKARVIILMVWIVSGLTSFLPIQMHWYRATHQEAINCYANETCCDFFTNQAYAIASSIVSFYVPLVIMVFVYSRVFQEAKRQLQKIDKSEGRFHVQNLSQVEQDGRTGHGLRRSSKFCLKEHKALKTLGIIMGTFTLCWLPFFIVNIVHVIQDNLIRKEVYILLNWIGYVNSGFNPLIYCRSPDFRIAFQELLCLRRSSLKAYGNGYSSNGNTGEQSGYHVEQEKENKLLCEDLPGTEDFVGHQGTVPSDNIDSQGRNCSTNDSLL

| Activity | SMILES |
| --- | --- |
| inactive | O=c1oc2c([N+](=O)[O-])c(O)c(Br)cc2cc1-c1nnn[nH]1 |

target: T2, Type-1 angiotensin II receptor (Homo sapiens) (UniProt P30556); assay: Agonist activity at angiotensin AT1 receptor in human A549 cells at 1 uM preincubated for 1 hr followed by angiotensin 2 addition by DMR assay; format: cell-based; conditions: not given
T2 sequence (whole entry): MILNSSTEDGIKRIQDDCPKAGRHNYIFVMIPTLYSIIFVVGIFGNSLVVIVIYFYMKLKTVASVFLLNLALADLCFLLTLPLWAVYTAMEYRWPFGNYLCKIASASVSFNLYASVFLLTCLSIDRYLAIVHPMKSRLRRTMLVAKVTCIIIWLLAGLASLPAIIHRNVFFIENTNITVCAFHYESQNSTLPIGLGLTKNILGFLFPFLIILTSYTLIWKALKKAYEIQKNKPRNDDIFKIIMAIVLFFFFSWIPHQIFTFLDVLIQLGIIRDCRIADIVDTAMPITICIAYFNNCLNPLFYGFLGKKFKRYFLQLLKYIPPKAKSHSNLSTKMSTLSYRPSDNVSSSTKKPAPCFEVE

| Activity | SMILES |
| --- | --- |
| inactive | O=c1oc2c([N+](=O)[O-])c(O)c(Br)cc2cc1-c1nnn[nH]1 |

target: T3, B2 bradykinin receptor (Homo sapiens) (UniProt P30411); assay: Agonist activity at bradykinin B2 receptor in human A549 cells at 1 uM preincubated for 1 hr followed by bradykinin addition by DMR assay; format: cell-based; conditions: not given
T3 sequence (whole entry): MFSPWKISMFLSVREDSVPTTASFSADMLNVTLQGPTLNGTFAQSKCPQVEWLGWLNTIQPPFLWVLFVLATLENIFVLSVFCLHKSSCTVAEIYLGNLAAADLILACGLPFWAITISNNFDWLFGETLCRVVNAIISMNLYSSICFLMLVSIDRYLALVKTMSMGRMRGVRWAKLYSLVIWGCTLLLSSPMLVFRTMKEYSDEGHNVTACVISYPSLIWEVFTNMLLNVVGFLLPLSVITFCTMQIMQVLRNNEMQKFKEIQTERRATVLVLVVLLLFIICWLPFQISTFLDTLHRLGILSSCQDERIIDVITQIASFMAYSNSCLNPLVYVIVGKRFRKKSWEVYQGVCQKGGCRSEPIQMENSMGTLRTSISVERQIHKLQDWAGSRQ

| Activity | SMILES |
| --- | --- |
| inactive | O=c1oc2c([N+](=O)[O-])c(O)c(Br)cc2cc1-c1nnn[nH]1 |
